Laboratory results reported in ChEMBL document CHEMBL3232782, “1,2,3,4,8,9,10,11-octahydrobenzo[j]phenanthridine-7,12-diones as new leads against Mycobacterium tuberculosis” (J Med Chem, 2014).
Values after ≈ are worked out from the molar mass of the structure shown. Active and inactive are the calls of the source. The calls are words filed in the database; no cut-off is given here.

Columns and labels:
[1] = system: Mycobacterium tuberculosis; experiment: Antimycobacterial activity against Mycobacterium tuberculosis H37Rv expressing luciferase assessed as growth inhibition after 6 days by luminometry; type: functional; conditions: 144 h
Procedure, shortened: (§1)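 Strains carried pSMT1 luxAB reporter plasmid. DMSO stocks 10 mM, serially diluted in 7H9 + 10% FCS, triplicate wells. Filtered bacterial suspension at 50 000 RLU/mL. Luminescence read after 6 days using 1% n-decanal substrate. […] Growth temperatures: M.tb 37 °C; M. avium and M. bovis 39 °C.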

[2] = Selectivity index, ratio of IC50 for mouse J774A1 cells to MIC for Mycobacterium tuberculosis H37Rv expressing luciferase; type: toxicity, cell-based, J774.A1; conditions: read-out: Selectivity Index
Procedure, shortened: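 SI = IC50/MIC. IC50 came from a neutral red uptake assay on J774 A.1 cells after 24 h exposure in DMEM + 10% FCS, with OD 530 nm. […] Both were from triplicate cultures.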

[3] = Cytotoxicity against mouse J774A1 cells assessed as cell viability after 24 hrs by Trypan blue exclusion assay; type: cell-based; conditions: J774.A1, 24 h
[4] = system: Mycobacterium tuberculosis; experiment: Antimycobacterial activity against Mycobacterium tuberculosis Beijing 17919 expressing luciferase assessed as growth inhibition after 6 days by luminometry; type: functional; conditions: Beijing 17919, 144 h; procedure, shortened: as §1
[5] = system: Mycobacterium avium subsp. paratuberculosis; experiment: Antimycobacterial activity against Mycobacterium avium subsp. paratuberculosis ATCC 19698 expressing luciferase assessed as growth inhibition after 6 days by luminometry; type: functional; conditions: ATCC 19698, 144 h; procedure, shortened: as §1
[6] = Antimycobacterial activity against Mycobacterium avium subsp. avium ATCC 15769 expressing luciferase assessed as growth inhibition after 6 days by luminometry; type: functional; conditions: ATCC 15769, 144 h; procedure, shortened: as §1
[7] = system: Mycobacterium tuberculosis; experiment: Antimycobacterial activity against Mycobacterium tuberculosis H37Rv expressing luciferase infected in mouse J774A1 cells assessed as inhibition of replication at 0.25 uM measured after 1 to 4 days by luminescence assay; type: functional; conditions: J774.A1
Procedure, shortened: (§2)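 J774 A.1 cells (40 000/well) were infected with H37Rv lux at MOI 0.1 in DMEM with penicillin/fungizone and no gentamicin. Serial compound dilutions were added, with treatment starting 24 h post infection. Extracellular bacteria were removed by washes and 1 h 1% gentamicin. Cells were lysed with 1% Triton X-100 and luminescence read with n-decanal. Reduction in RLU versus untreated; INH 0.1 μM control.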

[8] = system: Mycobacterium tuberculosis; experiment: Antimycobacterial activity against Mycobacterium tuberculosis H37Rv expressing luciferase infected in mouse J774A1 cells assessed as inhibition of replication at 0.03 to 0.05 uM measured after 1 to 4 days by luminescence assay; type: functional, organism-based; conditions: J774.A1; procedure, shortened: as §2
[9] = Selectivity index, ratio of IC50 for mouse J774A1 cells to MIC for Mycobacterium tuberculosis H37Rv expressing luciferase infected in mouse J774A1 cells; type: toxicity, cell-based, J774.A1; conditions: read-out: Selectivity Index
Procedure, shortened: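 SI = neutral red IC50 in J774 A.1 cells (24 h) divided by the intracellular MIC. The intracellular MIC came from luminescent H37Rv in infected J774 A.1 macrophages after 3 days of treatment starting 24 h post infection, with lysate luminescence measured using n-decanal.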

[10] = Genotoxicity in mouse J774A1 cells assessed as DNA strand breaks at 0.25 to 50 uM after 24 hrs by Comet assay; type: toxicity, cell-based; conditions: j774.a1, 24 h
Procedure, shortened: (§3)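 J774 A.1 cells (100 000/well) were exposed to compound serial dilutions in DMEM + 10% FCS for 24 h at 37 °C, 5% CO2. Alkaline comet assay: cells embedded in low-melt agarose, lysed, electrophoresed 20 min at 300 mA, neutralized and stained with gel red. The % tail DNA of 200 nuclei was scored by fluorescence microscopy. Mann–Whitney U test.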

[11] = system: Mycobacterium tuberculosis; experiment: Antimycobacterial activity against Mycobacterium tuberculosis H37Rv expressing luciferase infected in mouse J774A1 cells assessed as inhibition of replication measured after 1 to 4 days by luminescence assay; type: functional, J774.A1; procedure, shortened: as §2
[12] = Selectivity ratio of IC90 for Mycobacterium ulcerans 1615 to IC90 for Mycobacterium tuberculosis; type: functional
[13] = system: Mycobacterium tuberculosis; experiment: Antimycobacterial activity against Mycobacterium tuberculosis H37Rv expressing luciferase assessed as growth inhibition at 100 uM preincubated with liver S9 fraction for 15 mins followed by incubation with parasite and measured after 6 days by luminometry; type: functional, organism-based
Procedure, shortened: (§4)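 Compounds (100 μM) were preincubated with NADPH/G-6-P-conditioned liver S9 at 37 °C, 5% CO2 for 15 or 30 min. They were then serially diluted and tested against luminescent H37Rv in 7H9 + 10% FCS. Luminescence was read after 6 days with n-decanal.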

[14] = system: Mycobacterium tuberculosis; experiment: Antimycobacterial activity against Mycobacterium tuberculosis H37Rv expressing luciferase assessed as growth inhibition preincubated with liver S9 fraction for 30 mins followed by incubation with parasite and measured after 6 days by luminometry; type: functional; procedure, shortened: as §4
[15] = system: Mycobacterium tuberculosis; experiment: Antimycobacterial activity against Mycobacterium tuberculosis H37Rv expressing luciferase infected in mouse J774A1 cells assessed as inhibition of replication at 0.50 uM measured after 1 to 4 days by luminescence assay; type: functional; conditions: J774.A1; procedure, shortened: as §2
[16] = Genotoxicity in mouse J774A1 cells assessed as DNA strand breaks at 0.25 to 5 uM after 24 hrs by Comet assay; type: toxicity, cell-based; conditions: j774.a1, 24 h; procedure, shortened: as §3

Q: What does the source list for `CC(C)(C)OC(=O)N1CCc2ncc3c(c2C1)C(=O)C1=C(C3=O)C2CCC1C2` (stereo not given)?
A: MIC99 [1]: 12.9 µM (≈ 4.9 µg/mL); selectivity ratio [2]: 0.57; IC50 [3]: 7.33 µM

Q: For `CC1CCc2c(ncc3c2C(=O)c2ccccc2C3=O)C1` (stereo not given), which MIC99 [1] is on record?
A: 5.3 µM (≈ 1.47 µg/mL)

Q: What about the selectivity ratio [2] of the same compound?
A: 1.53

Q: And the IC50 [3]?
A: 8.13 µM

Q: With `NNC(=O)c1ccncc1` [ISONIAZID] as the compound, how does the MIC99 [1] read?
A: 0.13 µM (≈ 0.0178 µg/mL)

Q: What about the MIC [4] of the same compound?
A: 0.09 µM (≈ 0.0123 µg/mL)

Q: What about the MIC [5] of the same compound?
A: 0.99 µM (≈ 0.136 µg/mL)

Q: And the selectivity ratio [2]?
A: > 769

Q: And the IC50 [3]?
A: > 100 µM

Q: What about the MIC [6] of the same compound?
A: 0.76 µM (≈ 0.104 µg/mL)

Q: Which results are given for `Cc1nc2c(c3c1C(=O)c1ccccc1C3=O)CCCC2C` (stereo not given)?
A: MIC99 [1]: 17.7 µM (≈ 5.15 µg/mL); selectivity ratio [2]: 1.74; IC50 [3]: 30.8 µM

Q: For `Cc1ccc2c3c(cnc2c1)C(=O)c1ccccc1C3=O`, which MIC [1] is on record?
A: 0.64 µM (≈ 0.175 µg/mL)

Q: And the selectivity ratio [2]?
A: 15

Q: And the IC50 [3]?
A: 3.21 µM

Q: For `CC1CCCc2c1ncc1c2C(=O)c2ccccc2C1=O` (stereo not given), which MIC99 [1] is on record?
A: 14.4 µM (≈ 4 µg/mL)

Q: What about the selectivity ratio [2] of the same compound?
A: 1.03

Q: And the IC50 [3]?
A: 14.9 µM

Q: Which MIC99 [1] does the source give for `CC(C)(C)C1CCc2ncc3c(c2C1)C(=O)C1=C(C3=O)C2CCC1C2` (stereo not given) here?
A: 0.59 µM (≈ 0.198 µg/mL)

Q: And the inhibition at 0.25 µM [7]?
A: 43.8%

Q: What about the MIC [4] of the same compound?
A: 0.33 µM (≈ 0.111 µg/mL)

Q: And the MIC [5]?
A: 0.69 µM (≈ 0.231 µg/mL)

Q: And the selectivity ratio [2]?
A: 87

Q: What about the “growth inhibition (GI)” value [8] of the same compound?
A: inactive

Q: And the selectivity ratio [9]?
A: 20.7

Q: What about the IC50 [3] of the same compound?
A: 51.4 µM

Q: What about the Activity [10] of the same compound?
A: Non-toxic

Q: What about the MIC [6] of the same compound?
A: 0.8 µM (≈ 0.268 µg/mL)

Q: And the MIC [11]?
A: 2.48 µM (≈ 0.832 µg/mL)

Q: What about the Selectivity ratio [12] of the same compound?
A: 6

Q: What about the “growth inhibition (GI)” value [13] of the same compound?
A: Active

Q: And the MIC [14]?
A: 1.05 µM (≈ 0.352 µg/mL)

Q: What about the inhibition at 0.5 µM [15] of the same compound?
A: 52.6%

Q: Which results are given for `CCOC(=O)C1CCc2ncc3c(c2C1)C(=O)C1=C(C3=O)C2CCC1CC2` (stereo not given)?
A: MIC99 [1]: 0.26 µM (≈ 0.095 µg/mL); inhibition at 0.25 µM [7]: 55.8%; MIC [4]: 0.16 µM (≈ 0.0585 µg/mL); MIC [5]: 0.21 µM (≈ 0.0767 µg/mL); selectivity ratio [2]: 191; growth inhibition (GI) [8]: inactive; selectivity ratio [9]: 79.3; IC50 [3]: 49.8 µM; Activity [10]: Non-toxic; MIC [6]: 0.37 µM (≈ 0.135 µg/mL); MIC [11]: 2.41 µM (≈ 0.881 µg/mL); Selectivity ratio [12]: 10; growth inhibition (GI) [13]: Active; MIC [14]: 0.65 µM (≈ 0.238 µg/mL); inhibition at 0.5 µM [15]: 94.3%

Q: With `CCOC(=O)C1CCc2ncc3c(c2C1)C(=O)C1=C(C3=O)C2CCC1C2` (stereo not given) as the compound, how does the MIC99 [1] read?
A: 0.22 µM (≈ 0.0773 µg/mL)

Q: And the inhibition at 0.25 µM [7]?
A: 63.9%

Q: What about the MIC [4] of the same compound?
A: 0.14 µM (≈ 0.0492 µg/mL)

Q: What about the Activity [16] of the same compound?
A: Non-toxic

Q: What about the MIC [5] of the same compound?
A: 0.44 µM (≈ 0.155 µg/mL)

Q: What about the selectivity ratio [2] of the same compound?
A: 38.6

Q: And the “growth inhibition (GI)” value [8]?
A: inactive

Q: And the selectivity ratio [9]?
A: 10.8

Q: What about the IC50 [3] of the same compound?
A: 8.49 µM

Q: And the MIC [6]?
A: 1.22 µM (≈ 0.429 µg/mL)

Q: And the MIC [11]?
A: 2.38 µM (≈ 0.836 µg/mL)

Q: And the Selectivity ratio [12]?
A: 50

Q: What about the “growth inhibition (GI)” value [13] of the same compound?
A: Active

Q: And the MIC [14]?
A: 0.66 µM (≈ 0.232 µg/mL)

Q: And the inhibition at 0.5 µM [15]?
A: 86.7%

Q: What does the source list for `Cc1nc2c(c3c1C(=O)c1ccccc1C3=O)CCC(C)C2` (stereo not given)?
A: MIC99 [1]: 9.85 µM (≈ 2.87 µg/mL); selectivity ratio [2]: 2.61; IC50 [3]: 25.7 µM

Q: With `CC(C)(C)C1CCc2ncc3c(c2C1)C(=O)C1=C(C3=O)C2CCC1O2` (stereo not given) as the compound, how does the MIC99 [1] read?
A: 7.21 µM (≈ 2.43 µg/mL)

Q: What about the selectivity ratio [2] of the same compound?
A: 7.38

Q: What about the IC50 [3] of the same compound?
A: 53.2 µM

Q: Which MIC99 [1] does the source give for `CC(C)(C)C1CCc2ncc3c(c2C1)C(=O)C1=C(C3=O)C2CCC1CC2` (stereo not given) here?
A: 8.56 µM (≈ 2.99 µg/mL)

Q: What about the selectivity ratio [2] of the same compound?
A: 2.68

Q: And the IC50 [3]?
A: 22.9 µM

Q: For `O=C1c2ccccc2C(=O)c2c1cnc1c2CCCC1`, which MIC99 [1] is on record?
A: 9.88 µM (≈ 2.6 µg/mL)

Q: What about the selectivity ratio [2] of the same compound?
A: 0.74

Q: What about the IC50 [3] of the same compound?
A: 7.34 µM

Q: Which MIC99 [1] does the source give for `CC1CCc2ncc3c(c2C1)C(=O)c1ccccc1C3=O` (stereo not given) here?
A: 9.61 µM (≈ 2.67 µg/mL)

Q: And the selectivity ratio [2]?
A: 0.14

Q: And the IC50 [3]?
A: 1.31 µM

Q: Which results are given for `Cc1nc2c(c3c1C(=O)c1ccccc1C3=O)CCCC2`?
A: MIC99 [1]: 17.8 µM (≈ 4.93 µg/mL); selectivity ratio [2]: 0.61; IC50 [3]: 10.9 µM

Q: For `CC(C)(C)C1CCc2ncc3c(c2C1)C(=O)c1ccccc1C3=O` (stereo not given), which MIC99 [1] is on record?
A: 9.64 µM (≈ 3.08 µg/mL)

Q: And the selectivity ratio [2]?
A: 1.19

Q: And the IC50 [3]?
A: 11.5 µM

Q: Which results are given for `CO[C@H]1/C=C/O[C@@]2(C)Oc3c(C)c(O)c4c(O)c(c(/C=N/N5CCN(C)CC5)c(O)c4c3C2=O)NC(=O)/C(C)=C\C=C\[C@H](C)[C@H](O)[C@@H](C)[C@@H](O)[C@@H](C)[C@H](OC(C)=O)[C@@H]1C` [RIFAMPIN]?
A: MIC99 [1]: 0.19 µM (≈ 0.156 µg/mL); selectivity ratio [2]: > 526; IC50 [3]: > 100 µM
